In ChEMBL document CHEMBL1140686, “Indanylacetic acids as PPAR-delta activator insulin sensitizers” (Bioorg Med Chem Lett, 2007):
Calls of active or inactive are those of the source. The rule behind the calls is not given here.

How the values were obtained:
[1] = target: T1, Peroxisome proliferator-activated receptor alpha (Homo sapiens, UniProt Q07869); assay: (§1) Agonist activity at PPARalpha by FRET assay; type: functional
T1 sequence (Q07869 whole entry): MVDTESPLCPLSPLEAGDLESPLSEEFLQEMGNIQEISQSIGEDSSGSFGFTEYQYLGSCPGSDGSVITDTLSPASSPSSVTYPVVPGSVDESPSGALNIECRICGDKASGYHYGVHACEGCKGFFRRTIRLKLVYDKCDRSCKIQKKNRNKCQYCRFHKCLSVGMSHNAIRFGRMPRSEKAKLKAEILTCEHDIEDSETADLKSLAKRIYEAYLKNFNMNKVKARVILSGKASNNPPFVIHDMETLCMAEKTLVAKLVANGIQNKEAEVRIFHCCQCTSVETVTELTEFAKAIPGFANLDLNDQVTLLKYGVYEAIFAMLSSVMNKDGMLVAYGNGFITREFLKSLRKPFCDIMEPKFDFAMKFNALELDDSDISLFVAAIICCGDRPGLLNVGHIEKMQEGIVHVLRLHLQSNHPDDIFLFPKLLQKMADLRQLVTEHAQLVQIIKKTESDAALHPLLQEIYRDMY
Outline: (§2)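 FRET coactivator-recruitment assay run with the PPAR-δ ligand binding domain (GST-tagged human PPAR-δ LBD) and separately with the PPAR-α ligand binding domain. Compounds were incubated with europium-labelled anti-GST antibody, biotinylated TRAP220 coactivator protein and streptavidin-labelled APC. Read in a fluorimeter at excitation 340 nm and emission 615 and 665 nm.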

3T3-L1 = assay: Induction of insulin receptor in mouse 3T3L1 cells assessed as insulin sensitizing activity; type: functional, cell-based; conditions: for EC50: Mus musculus, 3T3-L1
Outline: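 3T3-L1 preadipocytes grown about 1 week to 2 days post-confluence, then exposed 2 days to compound plus 0.5 µM IGF-1 in DMEM/10% FBS/2 mM glutamine/pen-strep, then 4 days in plain medium. Cells bound 0.1 nM [125I]insulin ± 100 nM unlabeled insulin for 1 h at room temperature, were washed and lysed in 1 N NaOH, then gamma-counted. EC50 taken where a plateau was reached; percent maximal stimulation recorded.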

Mus musculus [2] = assay: Increase in serum HDL level in hApoA1 mouse model at 30 mg/kg, po; type: functional
Mus musculus [3] = assay: Reduction in blood glucose level in db/db mouse at 3 mg/kg, po; type: functional, organism-based; design: dose 3 mg/kg
Mus musculus [4] = assay: Decrease in serum triglyceride level in hApoA1 mouse model at 30 mg/kg, po; type: functional; design: scale not given: the % may be the effect or the level left
[5] = target: T2, Peroxisome proliferator-activated receptor alpha (Homo sapiens) (UniProt Q07869); assay: as §1; type: functional; outline: as §2
T2 sequence (whole entry): T1 sequence (Q07869 whole entry)

[6] = target: Peroxisome proliferator-activated receptor delta (Homo sapiens) (UniProt Q03181); assay: Agonist activity at GST-tagged human PPARdelta by FRET assay
Peroxisome proliferator-activated receptor delta (Homo sapiens), sequence (Q03181 whole entry, looked up): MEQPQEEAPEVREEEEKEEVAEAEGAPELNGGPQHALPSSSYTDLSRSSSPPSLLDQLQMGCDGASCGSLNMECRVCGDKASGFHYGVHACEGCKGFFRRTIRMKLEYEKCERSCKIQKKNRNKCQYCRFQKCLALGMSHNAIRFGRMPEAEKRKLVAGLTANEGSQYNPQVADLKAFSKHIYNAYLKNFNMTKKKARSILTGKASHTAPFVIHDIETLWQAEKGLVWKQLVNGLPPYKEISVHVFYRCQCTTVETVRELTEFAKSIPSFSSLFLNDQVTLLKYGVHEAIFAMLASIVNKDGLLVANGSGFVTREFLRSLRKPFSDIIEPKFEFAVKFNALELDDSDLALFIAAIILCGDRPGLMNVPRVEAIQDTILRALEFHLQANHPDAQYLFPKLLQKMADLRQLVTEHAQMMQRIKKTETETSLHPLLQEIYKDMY

Homo sapiens = species on record: Homo sapiens; assay: Selectivity for PPARdelta over PPARalpha; outline: as §2
Mus musculus [7] = assay: Decrease in serum triglyceride level in hApoA1 mouse model at 10 mg/kg, po; type: functional; design: scale not given: the % may be the effect or the level left
Mus musculus [8] = assay: Increase in serum HDL level in hApoA1 mouse model at 10 mg/kg, po; type: functional
Mus musculus [9] = assay: Reduction in blood glucose level in db/db mouse at 10 mg/kg, po; type: functional, organism-based; design: dose 10 mg/kg

Compound | EC50 [1] | EC50 (3T3-L1) | other results
COc1cccc(-c2nc(CCOc3ccc4c(c3)CC[C@H]4CC(=O)O)c(C)o2)c1 | 1.89 µM | 0.082 µM | –
Cc1oc(-c2ccc(-c3ccccc3)cc2)nc1CCOc1ccc2c(c1)CC[C@H]2CC(=O)O | 2.72 µM | 0.045 µM | Activity (Mus musculus [2]): 29%; Activity (Mus musculus [3]): Active; Activity (Mus musculus [4]): 38%
COc1ccc(-c2nc(CCOc3ccc4c(c3)CC[C@H]4CC(=O)O)c(C)n2C)cc1 | 10 µM | 0.644 µM | Activity (3T3-L1): 56%
Cc1oc(-c2ccccc2)nc1CCOc1ccc2c(c1)C(C)(C)CC2CC(=O)O (centres undefined) | 10 µM | 0.253 µM | Activity [5]: 7.5%; Activity [6]: 38%; Activity (3T3-L1): 66%
Cc1oc(-c2ccc(C(C)(C)C)cc2)nc1CCOc1ccc2c(c1)CC[C@H]2CC(=O)O | 0.546 µM | – | –
Cc1sc(-c2ccc(F)cc2)nc1CCOc1ccc2c(c1)CC[C@H]2CC(=O)O | 2.27 µM | 0.544 µM | –
Cc1oc(-c2ccccc2)nc1CCOc1ccc2c(c1)CC[C@H]2CC(=O)O | 2.46 µM | 0.231 µM | –
COc1ccc(-c2nc(C)c(CCOc3ccc4c(c3)CC[C@H]4CC(=O)O)n2C)cc1 | 10 µM | 5.56 µM | Activity (3T3-L1): 41%
Cc1oc(-c2ccccc2)nc1CCOc1ccc2c(c1)CCC[C@H]2CC(=O)O | 2.19 µM | – | Activity [5]: 58%; Activity [6]: 50%
CCc1ccc(-c2nc(CCOc3ccc4c(c3)CC[C@H]4CC(=O)O)c(C)o2)cc1 | 0.078 µM | 0.027 µM | –
COc1ccc(-c2nc(CCOc3ccc4c(c3)CC[C@H]4CC(=O)O)c(C)s2)cc1 | 3.28 µM | 0.166 µM | –
COc1ccc(-c2nc(CCOc3ccc4c(c3)CC[C@H]4CC(=O)O)c(C)o2)cc1 | 0.798 µM | 0.029 µM | –
Cc1oc(-c2ccc(F)cc2)nc1CCOc1ccc2c(c1)CC[C@H]2CC(=O)O | 0.504 µM | 0.354 µM | –
Cc1sc(-c2ccc(-c3ccccc3)cc2)nc1CCOc1ccc2c(c1)CC[C@H]2CC(=O)O | 10 µM | 0.27 µM | –
Cc1c(CCOc2ccc3c(c2)CC[C@H]3CC(=O)O)nc(-c2ccc(-c3ccccc3)cc2)n1C | 10 µM | 0.054 µM | –
Cc1sc(-c2ccc(OC(F)(F)F)cc2)nc1CCOc1ccc2c(c1)CC[C@H]2CC(=O)O | 7.94 µM | 0.225 µM | –
Cc1sc(-c2ccc(C(C)C)cc2)nc1CCOc1ccc2c(c1)CC[C@H]2CC(=O)O | 0.559 µM | 0.025 µM | –
Cc1c(CCOc2ccc3c(c2)CC[C@H]3CC(=O)O)nc(-c2ccccc2)n1C | 10 µM | 0.608 µM | Activity (3T3-L1): 55%
Cc1sc(-c2ccccc2)nc1CCOc1ccc2c(c1)CC[C@H]2CC(=O)O | 10 µM | 0.267 µM | Activity (3T3-L1): 60%
Cc1oc(-c2ccc(C#N)cc2)nc1CCOc1ccc2c(c1)CC[C@H]2CC(=O)O | 9.98 µM | 0.301 µM | –
CCc1ccc(-c2nc(C)c(CCOc3ccc4c(c3)CC[C@H]4CC(=O)O)n2C)cc1 | 10 µM | 0.155 µM | –
COC(C(=O)O)C1CCc2cc(OCCc3nc(-c4ccccc4)oc3C)ccc21 (centres undefined) | – | – | Ratio EC50 (Homo sapiens): 0.15
CCc1ccc(-c2nc(CCOc3ccc4c(c3)CC[C@H]4CC(=O)O)c(C)n2C)cc1 | 10 µM | 0.103 µM | –
Cc1oc(-c2ccccc2)nc1CCOc1ccc2c(c1)CCC2CC(=O)O (centres undefined) | 0.89 µM | – | Ratio EC50 (Homo sapiens): 32
Cc1cc(SCc2sc(-c3ccc(C(F)(F)F)cc3)nc2C)ccc1OCC(=O)O [GW501516] | – | – | Activity (Mus musculus [7]): 33%; Activity (Mus musculus [8]): 30%
Cc1sc(-c2cccc(C(F)(F)F)c2)nc1CCOc1ccc2c(c1)CC[C@H]2CC(=O)O | 10 µM | 0.045 µM | –
CCCc1oc(-c2ccccc2)nc1CCOc1ccc2c(c1)CC[C@H]2CC(=O)O | 10 µM | 3 µM | Activity (3T3-L1): 32%

Compound | EC50 [1] | EC50 (3T3-L1) | other results
Cc1oc(-c2ccccc2)nc1CCOc1ccc2c(c1)OCC2CC(=O)O (centres undefined) | 10 µM | – | Activity [5]: 15%
Cc1oc(-c2ccccc2)nc1CCOc1ccc2c(c1)CC(C)C2CC(=O)O (centres undefined) | 7.47 µM | 5.44 µM | Activity [5]: 11%; Activity (3T3-L1): 58%
Cc1oc(-c2cccc(C#N)c2)nc1CCOc1ccc2c(c1)CC[C@H]2CC(=O)O | 10 µM | 0.164 µM | –
Cc1sc(-c2ccccc2F)nc1CCOc1ccc2c(c1)CC[C@H]2CC(=O)O | 10 µM | 1.62 µM | –
CCOc1ccc(-c2nc(CCOc3ccc4c(c3)CC[C@H]4CC(=O)O)c(C)s2)cc1 | 10 µM | 0.165 µM | –
Cc1nc(-c2ccc(-c3ccccc3)cc2)n(C)c1CCOc1ccc2c(c1)CC[C@H]2CC(=O)O | 10 µM | 0.071 µM | –
Cc1oc(-c2ccccc2)nc1CCOc1ccc2c(c1)CCC2C(C)C(=O)O (centres undefined) | 0.22 µM | – | Ratio EC50 (Homo sapiens): 1.8
Cc1oc(-c2cccc(F)c2)nc1CCOc1ccc2c(c1)CC[C@H]2CC(=O)O | 1.69 µM | 0.371 µM | –
Cc1nc(-c2ccccc2)n(C)c1CCOc1ccc2c(c1)CC[C@H]2CC(=O)O | 10 µM | 5.94 µM | Activity (3T3-L1): 19%
CCC(C(=O)O)C1CCc2cc(OCCc3nc(-c4ccccc4)oc3C)ccc21 (centres undefined) | 0.13 µM | – | Ratio EC50 (Homo sapiens): 0.22
Cc1oc(-c2ccc(Cl)cc2)nc1CCOc1ccc2c(c1)CC[C@H]2CC(=O)O | 1.19 µM | 0.212 µM | –
Cc1ccc(-c2nc(CCOc3ccc4c(c3)CC[C@H]4CC(=O)O)c(C)o2)cc1 | 0.444 µM | 0.024 µM | –
Cc1oc(-c2ccc(C(C)C)cc2)nc1CCOc1ccc2c(c1)CC[C@H]2CC(=O)O | 0.3 µM | 0.033 µM | –
Cc1sc(-c2ccc3c(c2)OCO3)nc1CCOc1ccc2c(c1)CC[C@H]2CC(=O)O | 1.21 µM | 0.066 µM | –
COc1cccc(-c2nc(CCOc3ccc4c(c3)CC[C@H]4CC(=O)O)c(C)s2)c1 | 6.96 µM | 0.032 µM | –
Cc1cccc(-c2nc(CCOc3ccc4c(c3)CC[C@H]4CC(=O)O)c(C)s2)c1 | 6.79 µM | 0.05 µM | –
Cc1sc(-c2ccc(Cl)cc2)nc1CCOc1ccc2c(c1)CC[C@H]2CC(=O)O | 10 µM | 0.97 µM | –
Cc1sc(-c2cccc(F)c2)nc1CCOc1ccc2c(c1)CC[C@H]2CC(=O)O | 6.53 µM | 0.14 µM | –
O=C(O)C[C@@H]1CCc2cc(OCCc3nc(-c4ccccc4)oc3CCc3ccccc3)ccc21 | 10 µM | > 3 µM | Activity (3T3-L1): 9%
CCc1oc(-c2ccc(C)cc2)nc1CCOc1ccc2c(c1)CC[C@H]2CC(=O)O | 1.02 µM | 0.03 µM | –
Cc1ccc(-c2nc(CCOc3ccc4c(c3)CC[C@H]4CC(=O)O)c(C)s2)cc1 | 0.594 µM | 0.065 µM | –
Cc1cccc(-c2nc(CCOc3ccc4c(c3)CC[C@H]4CC(=O)O)c(C)o2)c1 | 1.15 µM | 0.101 µM | –
Cc1oc(-c2cccc(Cl)c2)nc1CCOc1ccc2c(c1)CC[C@H]2CC(=O)O | 1.57 µM | 0.2 µM | –
CN(CCOc1ccc(CC2SC(=O)NC2=O)cc1)c1ccccn1 (centres undefined) | – | – | Activity (Mus musculus [9]): Active
CCc1ccc(-c2nc(CCOc3ccc4c(c3)CC[C@H]4CC(=O)O)c(CC)o2)cc1 | 2.53 µM | 0.035 µM | –
CCc1oc(-c2ccccc2)nc1CCOc1ccc2c(c1)CC[C@H]2CC(=O)O | 10 µM | 0.186 µM | –
